Laboratory results: ChEMBL document CHEMBL1134291, “The synthesis of a prodrug of doxorubicin designed to provide reduced systemic toxicity and greater target efficacy” (J Med Chem, 2001)
*1 amine or outer side, *2 acyl side, *3 side chain or, on linkers, in order; H or OH if unused. Where a SMILES comes first, the peptide text is derived from it. [ ]: non-standard residue; d: D form. The star is where a group is joined. Doxorubicin(3'-N) = COc1cccc2c1C(=O)c1c(O)c3c(c(O)c1C2=O)C[C@@](O)(C(=O)CO)C[C@@H]3O[C@H]1C[C@H](N*)[C@H](O)[C@H](C)O1; X1 = COc1cccc2c1C(=O)c1c(O)c3c(c(O)c1C2=O)C[C@@](O)(C(=O)CO)C[C@@H]3OC1CC(N*)C(O)C(C)O1; Glutaryl = O=C(CCCC(=O)[*:2])[*:1]; Hyp = O=C(O)[C@@H]1C[C@@H](O)CN1; Chg = N[C@H](C(=O)O)C1CCCCC1; Orn = NCCC[C@H](N)C(=O)O

Tests used:
LNCaP [1] = assay: Concentration required to kill 50% of tumor cells in PSA producing LNCaP human prostate cancer cell line; format: functional, cell-based
LNCaP [2] = assay: Percentage PSA reduction relative to vehicle control following intraperitoneal injection of conjugate dose for 5 consecutive days to nude mice bearing LNCaP tumor xenografts; format: functional, Homo sapiens
Mus musculus [3] = assay: Maximum nonlethal drug dose which could be administered (ip) to non tumor bearing nude mice for 5 consecutive days; format: functional
DuPro = assay: Concentration required to kill 50% of tumor cells in PSA nonproducing DuPRO human prostate cancer cell line; format: functional, cell-based
Mus musculus [4] = assay: Percentage weight reduction relative to vehicle control following intraperitoneal (ip) injection of conjugate dose for 5 consecutive days to nude mice bearing LNCaP tumor xenografts( 7.6 umol/kg dose); format: functional
PSA = assay: Time required for PSA to hydrolyze 50% (t1/2); format: ADME; settings: PSA (enzyme)
Mus musculus [5] = assay: Percentage weight reduction relative to vehicle control following intraperitoneal (ip) injection of conjugate dose for 5 consecutive days to nude mice bearing LNCaP tumor xenografts(36.6 umol/kg dose); format: functional
In short: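 Nude mice carrying xenografts of PSA-secreting human prostate LNCaP cells received the conjugate intraperitoneally once daily for 5 consecutive days. Circulating PSA and tumor weight were each expressed as percent reduction against vehicle-treated controls.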

Mus musculus [6] = assay: Percentage weight reduction relative to vehicle control following intraperitoneal (ip) injection of conjugate dose for 5 consecutive days to nude mice bearing LNCaP tumor xenografts( 22.4 umol/kg dose); format: functional
Mus musculus [7] = assay: Percentage weight reduction relative to vehicle control following intraperitoneal (ip) injection of conjugate dose for 5 consecutive days to nude mice bearing LNCaP tumor xenografts( 29.3 umol/kg dose); format: functional
Mus musculus [8] = assay: Percentage weight reduction relative to vehicle control following intraperitoneal (ip) injection of conjugate dose for 5 consecutive days to nude mice bearing LNCaP tumor xenografts( 21.5 umol/kg dose); format: functional
Mus musculus [9] = assay: Percentage weight reduction relative to vehicle control following intraperitoneal (ip) injection of conjugate dose for 5 consecutive days to nude mice bearing LNCaP tumor xenografts (2.8 umol/kg dose); format: functional

Row | half-life (PSA) [h] | Compound | EC50 (LNCaP [1]) [µM] | EC50 (DuPro) [µM] | also measured
1 | – | COc1cccc2c1C(=O)c1c(O)c3c(c(O)c1C2=O)C[C@@](O)(C(=O)CO)C[C@@H]3OC1CC(NC(=O)[C@H](N)CC(C)C)C(O)C(C)O1 (some centres not stated) | 6.7 | 14 | Reduction (LNCaP [2]): 10%; MTD (Mus musculus [3]): 7.6 µM/kg; Reduction (Mus musculus [4]): -5%
2 | – | COc1cccc2c1C(=O)c1c(O)c3c(c(O)c1C2=O)C[C@@](O)(C(=O)CO)C[C@@H]3O[C@H]1C[C@H](NC(=O)[C@H](C)NC(=O)[C@H](C)NC(=O)[C@H](C)NC(C)=O)[C@H](O)[C@H](C)O1 | > 100 | > 100 | –
3 | 0.5 | COc1cccc2c1C(=O)c1c(O)c3c(c(O)c1C2=O)C[C@@](O)(C(=O)CO)C[C@@H]3O[C@H]1C[C@H](NC(=O)[C@H](CC(C)C)NC(=O)[C@H](CO)NC(=O)[C@H](C)NC(=O)[C@H](CO)NC(=O)[C@H](CCC(N)=O)NC(=O)[C@H](Cc2ccc(O)cc2)NC(=O)[C@H](CO)NC(=O)[C@H](C)NC(=O)[C@H](CCCCN)NC(=O)[C@H](CC(N)=O)NC(=O)[C@H](C)NC(C)=O)[C@H](O)[C@H](C)O1 (Ac-ANKASYQSASL-{Doxorubicin(3'-N)}) | 12.5 | > 100 | –
4 | – | COc1cccc2c1C(=O)c1c(O)c3c(c(O)c1C2=O)C[C@@](O)(C(=O)CO)C[C@@H]3O[C@H]1C[C@H](NC(=O)[C@H](CC(C)C)NC(=O)[C@H](CO)NC(=O)[C@H](CO)NC(=O)[C@H](CCC(N)=O)NC(=O)[C@H](Cc2ccc(O)cc2)NC(=O)[C@H](CO)NC(=O)[C@H](C)NC(=O)[C@H](CCCCN)NC(=O)[C@H](CC(N)=O)NC(=O)[C@H](C)NC(C)=O)[C@H](O)[C@H](C)O1 (Ac-ANKASYQSSL-{Doxorubicin(3'-N)}) [listing 1 of 2 here] | 6.3 | > 100 | –
5 | – | COc1cccc2c1C(=O)c1c(O)c3c(c(O)c1C2=O)C[C@@](O)(C(=O)CO)C[C@@H]3O[C@H]1C[C@H](NC(=O)[C@H](CC(C)C)NC(=O)[C@H](CO)NC(=O)[C@H](CO)NC(=O)[C@H](CCC(N)=O)NC(=O)[C@H](Cc2ccc(O)cc2)NC(=O)[C@H](CO)NC(=O)[C@H](C)NC(=O)[C@H](CCCCN)NC(=O)[C@H](CC(N)=O)NC(=O)[C@H](C)NC(C)=O)[C@H](O)[C@H](C)O1 (Ac-ANKASYQSSL-{Doxorubicin(3'-N)}) [listing 2 of 2 here] | – | – | Reduction (Mus musculus [5]): 81%; Reduction (LNCaP [2]): 87%; MTD (Mus musculus [3]): >36.6 µM/kg
6 | 0.5 | COc1cccc2c1C(=O)c1c(O)c3c(c(O)c1C2=O)C[C@@](O)(C(=O)CO)C[C@@H]3O[C@H]1C[C@H](NC(=O)[C@H](CC(C)C)NC(=O)[C@H](CO)NC(=O)[C@H](CO)NC(=O)[C@H](CO)NC(=O)[C@H](CCC(N)=O)NC(=O)[C@H](Cc2ccc(O)cc2)NC(=O)[C@H](CO)NC(=O)[C@H](C)NC(=O)[C@H](CCCCN)NC(=O)[C@H](CC(N)=O)NC(=O)[C@H](C)NC(C)=O)[C@H](O)[C@H](C)O1 (Ac-ANKASYQSSSL-{Doxorubicin(3'-N)}) | 7 | 117 | –
7 | 0.5 | COc1cccc2c1C(=O)c1c(O)c3c(c(O)c1C2=O)C[C@@](O)(C(=O)CO)C[C@@H]3OC1CC(NC(=O)[C@H](CC(C)C)NC(=O)[C@H](CO)NC(=O)[C@H](CCC(N)=O)NC(=O)[C@H](Cc2ccc(O)cc2)NC(=O)[C@H](CO)NC(=O)[C@H](C)NC(=O)[C@H](CCCCN)NC(C)=O)C(O)C(C)O1 (some centres not stated) (Ac-KASYQSL-X1) | 4.8 | 100 | –
8 | – | COc1cccc2c1C(=O)c1c(O)c3c(c(O)c1C2=O)C[C@@](O)(C(=O)CO)C[C@@H]3OC1CC(NC(=O)[C@H](CC(C)C)NC(=O)[C@H](CO)NC(=O)[C@H](CCC(N)=O)NC(=O)[C@@H](NC(=O)[C@H](CO)NC(=O)[C@H](C)NC(=O)[C@H](CCCCN)NC(C)=O)C2CCCCC2)C(O)C(C)O1 (some centres not stated) (Ac-KAS[Chg]QSL-X1) [listing 1 of 2 here] | 4.5 | > 100 | –
9 | – | COc1cccc2c1C(=O)c1c(O)c3c(c(O)c1C2=O)C[C@@](O)(C(=O)CO)C[C@@H]3OC1CC(NC(=O)[C@H](CC(C)C)NC(=O)[C@H](CO)NC(=O)[C@H](CCC(N)=O)NC(=O)[C@@H](NC(=O)[C@H](CO)NC(=O)[C@H](C)NC(=O)[C@H](CCCCN)NC(C)=O)C2CCCCC2)C(O)C(C)O1 (some centres not stated) (Ac-KAS[Chg]QSL-X1) [listing 2 of 2 here] | – | – | Reduction (Mus musculus [6]): 73%; Reduction (LNCaP [2]): 95%; MTD (Mus musculus [3]): 29.9 µM/kg
10 | 0.75 | COc1cccc2c1C(=O)c1c(O)c3c(c(O)c1C2=O)C[C@@](O)(C(=O)CO)C[C@@H]3OC1CC(NC(=O)[C@H](CC(C)C)NC(=O)[C@H](CO)NC(=O)[C@H](CCC(N)=O)NC(=O)[C@@H](NC(=O)[C@H](CO)NC(=O)[C@H](C)NC(=O)[C@@H]2CCCN2C(C)=O)C2CCCCC2)C(O)C(C)O1 (some centres not stated) (Ac-PAS[Chg]QSL-X1) | 7.4 | > 100 | –
11 | – | COc1cccc2c1C(=O)c1c(O)c3c(c(O)c1C2=O)C[C@@](O)(C(=O)CO)C[C@@H]3O[C@H]1C[C@H](NC(=O)[C@H](CC(C)C)NC(=O)[C@H](CO)NC(=O)[C@H](CCC(N)=O)NC(=O)[C@@H](NC(=O)[C@H](CO)NC(=O)[C@H](C)NC(=O)[C@@H]2C[C@@H](O)CN2C(=O)CCCC(=O)O)C2CCCCC2)[C@H](O)[C@H](C)O1 (Glutaryl-[Hyp]AS[Chg]QSL-{Doxorubicin(3'-N)}) [listing 2 of 2 here] | – | – | Reduction (LNCaP [2]): 95%; MTD (Mus musculus [3]): 28.6 µM/kg; Reduction (Mus musculus [8]): 87%
12 | – | COc1cccc2c1C(=O)c1c(O)c3c(c(O)c1C2=O)C[C@@](O)(C(=O)CO)C[C@@H]3O[C@H]1C[C@H](N)[C@H](O)[C@H](C)O1 [DOXORUBICIN] | 0.7 | 1.8 | Reduction (Mus musculus [9]): 6%; Reduction (LNCaP [2]): 16%; MTD (Mus musculus [3]): 2.8 µM/kg
13 | 0.833 | Ac-ANKASYQSASTE-NH2 | – | – | –
14 | 1.75 | Ac-ANKASYQSSSTE-NH2 | – | – | –
15 | 2.08 | Ac-ANKISYQSAKTE-NH2 | – | – | –
16 | 2.42 | Ac-ANKISYQSASTE-NH2 | – | – | –
17 | 1.83 | Ac-ANKISYQSSKTE-NH2 | – | – | –
18 | > 4 | Ac-ANKISYQSSSTE-NH2 | – | – | –
19 | 2.5 | Ac-ANKISYYSSSTE-NH2 | – | – | –
20 | > 4 | H-ANKISYQSS-OH | – | – | –
21 | 1.75 | H-ANKISYQSSSTE-OH | – | – | –
22 | 0.417 | H-SQKANKISYQSSSTEERRLHYGENG-OH | – | – | –
23 | > 3 | H-SYQSSSTE-OH | – | – | –

Row | Compound | half-life (PSA) [h] | EC50 (LNCaP [1]) [µM] | EC50 (DuPro) [µM] | also measured
24 | COc1cccc2c1C(=O)c1c(O)c3c(c(O)c1C2=O)C[C@@](O)(C(=O)CO)C[C@@H]3OC1CC(NC(=O)[C@H](CC(C)C)NC(=O)[C@H](CO)NC(=O)[C@H](CO)NC(=O)[C@H](CO)NC(=O)[C@H](CCC(N)=O)NC(=O)[C@H](Cc2ccc(O)cc2)NC(=O)[C@H](CCCN)NC(C)=O)C(O)C(C)O1 (some centres not stated) (Ac-[Orn]YQSSSL-X1) | 2 | 7 | > 100 | Reduction (Mus musculus [7]): 80%; Reduction (LNCaP [2]): 93%; MTD (Mus musculus [3]): 33 µM/kg
25 | COc1cccc2c1C(=O)c1c(O)c3c(c(O)c1C2=O)C[C@@](O)(C(=O)CO)C[C@@H]3O[C@H]1C[C@H](NC(=O)[C@H](CC(C)C)NC(=O)[C@H](CO)NC(=O)[C@H](CCC(N)=O)NC(=O)[C@@H](NC(=O)[C@H](CO)NC(=O)[C@H](C)NC(=O)[C@@H]2C[C@@H](O)CN2C(=O)CCCC(=O)O)C2CCCCC2)[C@H](O)[C@H](C)O1 (Glutaryl-[Hyp]AS[Chg]QSL-{Doxorubicin(3'-N)}) [listing 1 of 2 here] | 0.5 | 5 | > 100 | –
